Our source for the CC50, Activity and half-life values is ChEMBL document CHEMBL4041550, “Structure-Activity Relationship Study of QL47: A Broad-Spectrum Antiviral Agent” (ACS Med Chem Lett, 2017).

Some results are limits rather than exact numbers.

A short description of data set [1]: Cytotoxicity against human HuH7 cells measured after 24 hrs by CellTiter-Glo luminescent cell viability assay. The class given is cell-based, Huh-7. The essentials: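 DENV2-infected Huh7 cells treated across a concentration range; cell viability read 24 h later. CC50 (50% cytotoxicity) derived by non-linear regression; mean ± SD of experimental duplicates, n ≥ 2 repeats.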
(Cellular ATP, detected with luciferase, serves as a proxy for viable cell number.)

The subject of data set [2] is dengue virus type 2. Put plainly: Antiviral activity against Dengue virus serotype 2 replicon harboring GVD mutant infected in HuH7 cells assessed as reduction in viral RNA translation at 2 uM measured at 6 hrs post infection by luciferase reporter gene assay relative to control. Format: functional. Set-up: scale not given: the % may be the effect or the level left. In a few lines: (§1)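 Huh7 cells transfected with in vitro-transcribed nonreplicative DENV2(GVD) reporter replicon RNA, then treated immediately with compound at 2 or 10 μM. Intracellular firefly luciferase activity read 6 h post-transfection as a measure of RNA translation and expressed relative to DMSO-treated samples. Mean ± SD of experimental duplicates, n = 3 repeats.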

For data set [3], the system named is dengue virus type 2. The data set can be described thus: Antiviral activity against Dengue virus serotype 2 replicon harboring GVD mutant infected in HuH7 cells assessed as reduction in viral RNA translation at 10 uM measured at 6 hrs post infection by luciferase reporter gene assay relative to control. Format: functional. Also noted: scale not given: the % may be the effect or the level left. The essentials: as §1
(In general: In antiviral work, replicon cells carry a viral genome segment that copies itself.)

In data set [4] the test system is dengue virus type 2. The data set can be described thus: Antiviral activity against Dengue virus serotype 2 strain New Guinea C infected in HuH7 cells assessed as reduction in log-fold change by measuring focus forming unit at 2 uM measured at 24 hrs post infection by focus forming assay relative to control. Format: functional, Thailand/NGS-C/1944. The essentials:
(§2)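 DENV2-infected Huh7 cells treated with compound at 2 or 10 μM. Infectious virus secreted into culture supernatants at 24 h post-infection/treatment was titred by focus-forming assay. Result expressed as log-fold change relative to DMSO treatment.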

Data set [5] concerns dengue virus type 2. Put plainly: Antiviral activity against Dengue virus serotype 2 strain New Guinea C infected in HuH7 cells assessed as reduction in log-fold change by measuring focus forming unit at 10 uM measured at 24 hrs post infection by focus forming assay relative to control. Format: functional, Thailand/NGS-C/1944. The essentials: as §2
Data set [6] can be described thus: Half life in mouse hepatic microsomes at 1 uM in presence of NADPH by LC-MS/MS method. The note with it: liver microsomes. The class given is ADME, Microsome. In a few lines:
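Compound incubated with mouse liver microsomes; half-life (T1/2, min) of the compound reported as a measure of metabolic stability.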
In general terms: Liver microsomes are vesicles of endoplasmic reticulum, rich in cytochrome P450 enzymes.

A word on the CC50: it is the concentration giving 50% cytotoxicity. What is called half-life is how long it takes for the measured level to halve. Molecule `C=CC(=O)Nc1cc(-n2c(=O)ccc3ccc4ccc(-c5cn[nH]c5)cc4c32)ccc1C` returned a CC50 at 24 h in data set [1] of 29 µM. The Activity is on record as 39% in the data set on dengue virus type 2 [2], 79% with dengue virus type 2 [3], 2 log10FFU/ml in the data set with dengue virus type 2 [4] and 4 log10FFU/ml in the data set with dengue virus type 2 [5]. Further, the half-life at 1 µM in data set [6] is 4 min.

In turn, `C=CC(=O)Nc1cc(-n2c(=O)ccc3cnc4ccc(-c5cnn(C)c5)cc4c32)ccc1F` showed a CC50 at 24 h in data set [1] of 105 µM. For the same molecule, the Activity amounted to 97% with dengue virus type 2 [2], 99% in the data set with dengue virus type 2 [3], 4 log10FFU/ml with dengue virus type 2 [4] and 4 log10FFU/ml in the data set with dengue virus type 2 [5]. Moreover, in data set [6], the half-life at 1 µM is 4.5 min.

The molecule `C=CC(=O)Nc1cc(-n2c(=O)ccc3cnc4ccc(-c5cnc6ccccc6c5)cc4c32)ccc1C` yielded a CC50 at 24 h in data set [1] of more than 160 µM. Also, the Activity came out at 82% in the data set on dengue virus type 2 [2], 95% with dengue virus type 2 [3], 2.7 log10FFU/ml with dengue virus type 2 [4] and 4 log10FFU/ml with dengue virus type 2 [5]. Also, the half-life at 1 µM in data set [6] was 1.3 min.

Take `C=CC(=O)N1CCc2ccc(-n3c(=O)n(C)c4cnc5ccc(-c6ccc7ccncc7c6)cc5c43)cc21`: the CC50 at 24 h in data set [1] was found to be 126 µM. For the same molecule, the Activity in the data set on dengue virus type 2 [2] was determined as 77%; with dengue virus type 2 [3], 98%; in the data set on dengue virus type 2 [4] it was 2 log10FFU/ml; in the data set with dengue virus type 2 [5], 4 log10FFU/ml. In addition, in data set [6], the half-life at 1 µM stood at 2 min.

In turn, `C=CC(=O)Nc1cc(-n2c(=O)ccc3cnc4ccc(-c5cnn(C)c5)cc4c32)ccc1C(=O)N(C)C` had a CC50 at 24 h in data set [1] of 83 µM. The Activity is 4% in the data set on dengue virus type 2 [2], 93% with dengue virus type 2 [3], 2 log10FFU/ml in the data set with dengue virus type 2 [4] and 4 log10FFU/ml with dengue virus type 2 [5].

Molecule `C=CC(=O)Nc1cc(-n2c(=O)ccc3cnc4ccc(-c5cnn(C)c5)cc4c32)ccc1OCCNC(C)=O` yielded a CC50 at 24 h in data set [1] of 99 µM. For the same molecule, the Activity in the data set on dengue virus type 2 [2] is 39%; in the data set with dengue virus type 2 [3] it was 90%; in the data set with dengue virus type 2 [4], 1.1 log10FFU/ml; in the data set with dengue virus type 2 [5], 4 log10FFU/ml.

As for `C=CC(=O)Nc1cc(-n2c(=O)ccc3cnc4ccc(-c5cnn(C)c5)cc4c32)ccc1C`, the CC50 at 24 h in data set [1] is more than 160 µM. In addition, the Activity is listed as 40% with dengue virus type 2 [2], 34% with dengue virus type 2 [3], 1 log10FFU/ml with dengue virus type 2 [4] and 4 log10FFU/ml with dengue virus type 2 [5]. Besides, the half-life at 1 µM in data set [6] was determined as 4.1 min.

`C=CC(=O)Nc1cc(-n2c3c(ccc2=O)CCc2ccc(-c4cnn(C)c4)cc2-3)ccc1C`: the CC50 at 24 h in data set [1] is more than 160 µM. Also, the Activity is 49% in the data set with dengue virus type 2 [2], 60% in the data set with dengue virus type 2 [3], 0.5 log10FFU/ml in the data set with dengue virus type 2 [4] and 1 log10FFU/ml with dengue virus type 2 [5].

In the case of `C=CC(=O)Nc1cc(-n2c(=O)ccc3cnc4ccc(-c5cnn(C)c5)cc4c32)ccc1C(=O)O`, the CC50 at 24 h in data set [1] was more than 160 µM. Also, the Activity is 3% in the data set with dengue virus type 2 [2], 19% in the data set on dengue virus type 2 [3], 0 log10FFU/ml with dengue virus type 2 [4] and 0 log10FFU/ml in the data set on dengue virus type 2 [5].

`C=CC(=O)N1CCc2ccc(N3C(=O)NCc4cnc5ccc(-c6cnn(C)c6)cc5c43)cc21` came in with a CC50 at 24 h in data set [1] of 68 µM. The Activity with dengue virus type 2 [2] is reported as 49%; with dengue virus type 2 [3] it was 53%; in the data set with dengue virus type 2 [4], 0.1 log10FFU/ml; in the data set on dengue virus type 2 [5] it was 0.8 log10FFU/ml. Further, in data set [6], the half-life at 1 µM was 2 min.

With `C=CC(=O)N1CCc2ccc(-n3c(=O)ccc4cnc5ccc(-c6ccc(S(=O)(=O)NC(C)(C)C)cc6)cc5c43)cc21`, the CC50 at 24 h in data set [1] was 13 µM. The Activity in the data set with dengue virus type 2 [2] was found to be 81%; in the data set with dengue virus type 2 [3], 100%; with dengue virus type 2 [4] it was 0 log10FFU/ml; in the data set on dengue virus type 2 [5], 1.9 log10FFU/ml. For the same molecule, the half-life at 1 µM in data set [6] is 2.3 min.

Turning to `C=CC(=O)Nc1cc(-n2c(=O)ccc3ccc4ccc(-c5cnn(C)c5)cc4c32)ccc1C`, in data set [1], the CC50 at 24 h was more than 160 µM. Moreover, the Activity with dengue virus type 2 [2] amounted to 76%; with dengue virus type 2 [3], 95%; in the data set with dengue virus type 2 [4], 4 log10FFU/ml; with dengue virus type 2 [5], 4 log10FFU/ml. The half-life at 1 µM in data set [6] amounted to 4 min.

The molecule `C=CC(=O)Nc1cc(-n2c(=O)ccc3cnc4ccc(-c5ccc6c(c5)OCO6)cc4c32)ccc1C` came in with a CC50 at 24 h in data set [1] of 46 µM. Moreover, the Activity in the data set with dengue virus type 2 [2] came to 32%; with dengue virus type 2 [3], 94%; in the data set with dengue virus type 2 [4], 2.8 log10FFU/ml; with dengue virus type 2 [5] it was 4 log10FFU/ml. In addition, in data set [6], the half-life at 1 µM is 2.7 min.

Take `C=CC(=O)Nc1cc(-n2c(=O)ccc3cnc4ccc(-c5ccc(N)nc5)cc4c32)ccc1C`: the CC50 at 24 h in data set [1] amounted to 75 µM. The Activity is listed as 44% in the data set with dengue virus type 2 [2], 75% in the data set on dengue virus type 2 [3], 0.8 log10FFU/ml in the data set on dengue virus type 2 [4] and 4 log10FFU/ml with dengue virus type 2 [5]. In data set [6], the half-life at 1 µM was found to be 6.4 min.

Turning to `C=CC(=O)Nc1cc(-n2c(=O)ccc3cnc4ccc(Nc5cnn(C)c5)cc4c32)ccc1C`, it took 107 µM to reach half-maximal cytotoxicity in data set [1] (CC50 at 24 h). Moreover, the Activity in the data set with dengue virus type 2 [2] is 23%; with dengue virus type 2 [3] it was 24%; with dengue virus type 2 [4] it was 0 log10FFU/ml; with dengue virus type 2 [5], 0.4 log10FFU/ml. In data set [6], the half-life at 1 µM worked out at 7.9 min.

In data set [1], `C=CC(=O)Nc1cc(-n2c(=O)ccc3cnc4ccc(-c5cn[nH]c5)cc4c32)ccc1C` registered a CC50 at 24 h of 77 µM. The Activity in the data set with dengue virus type 2 [2] came to 29%; in the data set on dengue virus type 2 [3], 76%; in the data set with dengue virus type 2 [4], 0.8 log10FFU/ml; with dengue virus type 2 [5], 4 log10FFU/ml. Besides, the half-life at 1 µM in data set [6] came to 6.5 min.

In data set [1], `C=CC(=O)Nc1cc(-n2c3c(ccc2=O)CCc2ccc(-c4ccc5ccncc5c4)cc2-3)ccc1C` came in with a CC50 at 24 h of more than 160 µM. Besides, the Activity in the data set with dengue virus type 2 [2] is on record as 77%; in the data set with dengue virus type 2 [3] it was 88%; with dengue virus type 2 [4], 0.5 log10FFU/ml; in the data set on dengue virus type 2 [5], 0.1 log10FFU/ml.

For the molecule `C=CC(=O)Nc1cc(-n2c(=O)ccc3ccc4ccc(-c5ccc6ccncc6c5)cc4c32)ccc1C`, the CC50 at 24 h in data set [1] amounted to 75 µM. The Activity in the data set on dengue virus type 2 [2] turned out to be 82%; in the data set on dengue virus type 2 [3], 94%; with dengue virus type 2 [4], 1.9 log10FFU/ml; in the data set with dengue virus type 2 [5] it was 4 log10FFU/ml. Also, the half-life at 1 µM in data set [6] turned out to be 9 min.

`C=CC(=O)Nc1cc(-n2c(=O)ccc3cnc4ccc(N5CCOCC5)cc4c32)ccc1C` returned a CC50 at 24 h in data set [1] of 103 µM. The Activity in the data set on dengue virus type 2 [2] turned out to be 0%; in the data set on dengue virus type 2 [3], 23%; in the data set on dengue virus type 2 [4] it was 0.1 log10FFU/ml; with dengue virus type 2 [5], 1.2 log10FFU/ml. For the same molecule, the half-life at 1 µM in data set [6] came out at 9 min.

For `Cc1ccc(-n2c(=O)ccc3ccc4ccc(-c5ccc6ccncc6c5)cc4c32)cc1NC(=O)/C=C/CN(C)C`, in data set [1], the CC50 at 24 h was 21 µM. Further, the Activity is reported as 17% in the data set with dengue virus type 2 [2], 66% with dengue virus type 2 [3], 3.3 log10FFU/ml in the data set on dengue virus type 2 [4] and 4 log10FFU/ml in the data set with dengue virus type 2 [5]. The half-life at 1 µM in data set [6] came out at 6.3 min.
